Tests used:
[1] = test system: DU145 cells; type: cell-based, human; conditions: for intracellular accumulation, fluorescence microscopy: 20 µM FITC-labeled peptide, 4 h (Fig. S1A; method section: 10 μM)
Method in brief: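 FITC-labeled peptides were added to the DU145 culture medium at 10 um and incubated for 4 h. Intracellular distribution of fluorescein was then imaged by fluorescence microscopy with a CCD camera.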

[2] = test system: DU145 cells; experiment: Flow cytometric cell cycle analysis of DU145 cells; type: cell-based, human; conditions: 20 μM peptide, 24 h (Fig. 2A)
[3] = test system: endogenous p27^Kip1; type: cell-based, human; conditions: 20 μM FITC-labeled peptide, 24 h (Fig. 2B)
Method in brief: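 DU145 cells (RPMI 1640, 10% FBS, 100 ug/ml kanamycin, 5% CO2) were exposed to 20 uM FITC-labeled cell-permeable peptides, or no peptide, for 24 h. Whole lysates or separated cytoplasmic and nuclear fractions were immunoblotted for endogenous p27Kip1 using nitrocellulose and ECL, with β-actin and topoisomerase II as markers. For localization, cells were formaldehyde-fixed, stained with anti-p27Kip1 and Alexa Fluor 568 secondary, and counterstained with Hoechst 33342.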

[4] = test system: DU145 cells; experiment: Apoptosis of DU145 cells; type: cell-based, human; conditions: 20 μM peptide, 72 h; flow cytometry (Fig. 3A)
[5] = test system: DU145 xenografts; experiment: Anti-tumor activity in human prostate cancer DU145 xenografts in nude mice; type: in vivo, human tumor in BALB/c-nu/nu mice; conditions: taxol alone, 60 mg/kg i.v. day 0; data not shown
Method in brief: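 DU145 cells implanted s.c. into right flank of 5–6-week-old male BALB/c nude mice; tumor pieces passaged s.c. into new mice. At ~100 mm3 (day 0), six mice/group. Taxol 60 mg/kg i.v. on day 0; test compound or vehicle given intratumorally on days 0 and 5. Caliper volume = longest × shortest²/2; body weight tracked; Student's t test.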

Molecule | intracellular accumulation, fluorescence microscopy [1] | intracellular accumulation, flow cytometric analysis ([1]; FITC-labeled peptide (Fig. S1B)) | increase in the number of cells in G1 phase [2] | expression of p27^Kip1 [3] | increase in the sub-G1 fraction [4] | inhibitory effect on tumor growth, given alone [5]
GGGRRRRRRGC-KKPGLDRDQT [R8-T198mu] | had accumulated in cells | had accumulated almost equally in cells | not with Arg^8 and R8-T198mu | not R8-T198mu enhances the expression of p27^Kip1 | not with R8-T198mu | –
GGGRRRRRRRRGC [Arg^8, reference compound] | had accumulated in cells | – | not with Arg^8 and R8-T198mu | – | – | –
CC(=O)O[C@H]1C(=O)[C@@]2(C)[C@H]([C@H](OC(=O)c3ccccc3)[C@]3(O)C[C@H](OC(=O)[C@H](O)[C@@H](NC(=O)c4ccccc4)c4ccccc4)C(C)=C1C3(C)C)[C@]1(OC(C)=O)CO[C@@H]1C[C@@H]2O [taxol] | – | – | – | – | – | did not show an inhibitory effect

Reference: PMC3024764 (The Journal of Biological Chemistry, 2010)
